Reference: ChEMBL document CHEMBL5033991, “Targeting the FtsZ Allosteric Binding Site with a Novel Fluorescence Polarization Screen, Cytological and Structural Approaches for Antibacterial Discovery” (J Med Chem, 2021)
Values after ≈ are worked out from the molar mass of the structure shown. Active and inactive are the calls of the source. No cut-off for these calls is given here.

What was measured:
Bacillus subtilis [1] = experiment: Inhibition of Bacillus subtilis cell division assessed as induction of filamentous phenotype at 25 to 100 uM incubated for 1.5 hrs by fluorescence microscopic analysis; type: functional, organism-based; settings: dose 25-100 µM
Method in brief: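 B. subtilis grown in cation-adjusted Mueller–Hinton broth to A600 0.1–0.2, then treated 1.5 h with fluorescent benzamide probe. Cells imaged by fluorescence microscopy using the probe's own fluorescence; filamentous phenotype scored as division inhibition.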

[2] = target: T1, Cell division protein FtsZ (Bacillus subtilis) (UniProt A5Z1V5); experiment: Binding affinity to Bacillus subtilis FtsZ assessed as decrease in fluorescence anisotropy values at 20 to 200 uM by fluorescence anisotropy analysis; settings: dose 20-200 µM
T1 sequence (whole entry): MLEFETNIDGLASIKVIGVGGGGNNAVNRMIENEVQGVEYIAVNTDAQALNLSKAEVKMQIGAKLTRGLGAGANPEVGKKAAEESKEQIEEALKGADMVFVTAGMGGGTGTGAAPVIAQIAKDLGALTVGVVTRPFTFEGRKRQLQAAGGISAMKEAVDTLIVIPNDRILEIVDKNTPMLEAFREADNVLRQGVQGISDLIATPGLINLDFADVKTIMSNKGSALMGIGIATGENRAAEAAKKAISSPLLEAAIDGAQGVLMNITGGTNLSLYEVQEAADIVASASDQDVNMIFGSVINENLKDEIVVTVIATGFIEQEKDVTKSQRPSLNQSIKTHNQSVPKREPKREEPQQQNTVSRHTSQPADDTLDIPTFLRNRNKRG
Method in brief: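 Screen: probe (S)-2 (3 μM) with glutaraldehyde-cross-linked BsFtsZ-GMPCPP polymers (8 μM binding sites), each compound at 20 and 200 μM; raw anisotropy compared with partially bound probe, free probe and DMSO vehicle controls (2%, 4%). Hits checked for total intensity changes and with replicates lacking FtsZ.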

[3] = target: T1, Cell division protein FtsZ (Bacillus subtilis); experiment: Competitive binding affinity to Bacillus subtilis FtsZ at 10 uM in presence of PC190723 by fluorescence anisotropy analysis
Method in brief: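 Probe (10 μM) in buffer mixed with unassembled BsFtsZ (10 μM), then GMPCPP (0.1 mM). Polymerization started with MgCl2 (10 mM), anisotropy read 5–10 min later. PC190723 (10 μM) then added to displace probe, with anisotropy read 5 min after. Measured at 25 °C in an L-format spectrofluorometer at each probe's excitation/emission maxima.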

[4] = target: T1, Cell division protein FtsZ (Bacillus subtilis); experiment: Induction of Bacillus subtilis FtsZ polymerization at 0.1 mM measured after 5 to 10 mins by fluorescence anisotropy analysis; settings: time 5-10 min
IMR-90 = experiment: Cytotoxicity against human IMR-90 cells assessed as reduction in cell viability at MIC measured after 48 hrs by MTT assay; type: cell-based; settings: imr-90, 48 h
[5] = target: T1, Cell division protein FtsZ (Bacillus subtilis); experiment: Binding affinity to Bacillus subtilis FtsZ polymer assessed as dissociation constant by fluorescence anisotropy analysis
[6] = target: T2, Cell division protein FtsZ (Bacillus subtilis, UniProt A5Z1V5); experiment: Displacement of free fluorescent probe from inter domain cleft of stabilized Bacillus subtilis FtsZ assessed as dissociation constant in presence of GMPCPP by fluorescence anisotropy analysis
T2 sequence (A5Z1V5 whole entry): T1 sequence (whole entry)
Method in brief: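 BsFtsZ polymers assembled in HEPES buffer pH 6.8 with 10 mM MgCl2 and GMPCPP, cross-linked with 0.15% glutaraldehyde, quenched with NaBH4. Competitor titrated into 7–8 μM polymers plus (S)-2 (3 μM) or 2–3 μM polymers plus (R)-5 (3 μM), 0.1 mM GMPCPP, 25 °C. Initial probe bound fraction 0.4–0.5; KD numerically fitted by competition model; mean ± SEM.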

Bacillus subtilis [7] = experiment: Antimicrobial activity against Bacillus subtilis 168 assessed as inhibition of cell division incubated for 1.5 hrs by phase contrast microscopic analysis; type: functional
Method in brief: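 B. subtilis 168 grown in cation-adjusted Mueller–Hinton broth at 37 °C to A600 0.1–0.2, then incubated with compound or DMSO vehicle. Cells observed by microscopy and cell lengths measured; division inhibition expressed as minimal division inhibitory concentration.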

[8] = target: T1, Cell division protein FtsZ (Bacillus subtilis); experiment: Inhibition of GFP-tagged FtsZ in Bacillus subtilis SU570 assessed as induction of irregular shaped z-ring formation at 0.2 uM incubated for 1.5 hrs; settings: dose 200.0 µM, in the assay text read “0.2 mM” for “0.2 uM”
Method in brief: (§1)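 B. subtilis SU570 expressing FtsZ-GFP grown in cation-adjusted Mueller–Hinton broth at 30 °C to A600 0.1–0.2, then grown 1.5 h with compound or DMSO vehicle. FtsZ-GFP localization (Z-rings, foci) assessed by fluorescence microscopy.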

Bacillus subtilis [9] = experiment: Inhibition of Bacillus subtilis 168 cell division at 0.75 mM measured after 3 hrs by phase-contrast microscopic analysis; type: functional, organism-based
Method in brief: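 B. subtilis 168 grown in CAMHB at 37 °C to A600 0.1–0.2, exposed 3 h to compound or DMSO; cell lengths measured from phase-contrast images (n ≥ 30 cells).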

[10] = target: T1, Cell division protein FtsZ (Bacillus subtilis); experiment: Inhibition of GFP-tagged FtsZ in Bacillus subtilis SU570 assessed as delocalization into punctate foci at 0.2 uM incubated for 1.5 hrs; settings: dose 200.0 µM, in the assay text read “0.2 mM” for “0.2 uM”; method in brief: as §1
[11] = system: Staphylococcus epidermidis; experiment: Antimicrobial activity against Staphylococcus epidermidis assessed as inhibition of bacterial growth by CLSI based broth macrodilution method; type: functional
Method in brief: (§2)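 Cells grown in cation-adjusted Mueller–Hinton broth at 37 °C to A600 0.1–0.2, then exposed to compound or DMSO vehicle. MIC by broth macrodilution as the lowest concentration inhibiting growth.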

[12] = system: Staphylococcus haemolyticus; experiment: Antimicrobial activity against Staphylococcus haemolyticus assessed as inhibition of bacterial growth by CLSI based broth macrodilution method; type: functional; method in brief: as §2

## CCC[C@H](COc1ccc(F)c(C(N)=O)c1F)Nc1ccc([N+](=O)[O-])c2nonc12
Bacillus subtilis [1]
  inhibition: Active

## O=C(O)CCN(Cc1ccccc1)Cc1cccc(Sc2ccccc2)c1
[2]
  Activity: inactive

## CCC[C@@H](COc1ccc(F)c(C(N)=O)c1F)Nc1ccc([N+](=O)[O-])c2nonc12
Bacillus subtilis [1]
  inhibition: Active

## CCCCCCCCC(CNc1ccc([N+](=O)[O-])c2nonc12)Oc1ccc(F)c(C(N)=O)c1F (centres undefined)
[3]
  Activity: inactive

## Nc1nc2c(ncn2[C@@H]2O[C@H](CO[P@@](=O)(O)C[P@@](=O)(O)OP(=O)(O)O)[C@@H](O)[C@H]2O)c(=O)[nH]1
[4]
  Activity: Active

## CCC[C@H](COc1ccc(F)c(C(N)=O)c1F)Nc1cccc(C(F)(F)F)c1
IMR-90
  Activity: Non-Toxic

## NC(=O)c1c(F)ccc(OCc2nc3cc(Cl)cnc3s2)c1F
[5]
  Activity: < 0.1 µM
[6]
  Kd: < 0.1 µM

## Clc1cccc(COc2cccc(-c3ncc[nH]3)c2)c1
Bacillus subtilis [7]
  MIC: 50 µM (≈ 14.2 µg/mL)

## CCCC(CNc1ccc([N+](=O)[O-])c2nonc12)Oc1ccc(F)c(C(N)=O)c1F (centres undefined)
[3]
  Activity: Active

## NC(=O)c1c(F)ccc(OCCNc2cccc(C(F)(F)F)c2)c1F
IMR-90
  Activity: Non-Toxic

## O=C(O)C(=O)c1cn(Cc2ccccc2)c2ccc(-c3ccc(OC(F)(F)F)cc3)cc12
[2]
  Activity: inactive

## CCCC(COc1ccc(F)c(C(N)=O)c1F)Nc1ccc([N+](=O)[O-])c2nonc12 (centres undefined)
[3]
  Activity: Active

## O=C(Oc1cc(OC(=O)c2cc(O)cc(O)c2)c2ccccc2c1)c1ccc(O)c(O)c1
[2]
  Activity: Active

## CN(Cc1cccc(Cl)c1)c1cccc(C(N)=O)c1
[8]
  inhibition: Active
Bacillus subtilis [9]
  inhibition: Active
[10]
  inhibition: Active
[2]
  Activity: inactive

## CCC[C@@H](CNc1ccc([N+](=O)[O-])c2nonc12)Oc1ccc(F)c(C(N)=O)c1F
Bacillus subtilis [1]
  inhibition: Active

## FC(F)(F)c1cccc(COc2cccc(-c3ncc[nH]3)c2)c1
Bacillus subtilis [7]
  MIC: 50 µM (≈ 15.9 µg/mL)

## CCCCCC(CNc1ccc([N+](=O)[O-])c2nonc12)Oc1ccc(F)c(C(N)=O)c1F (centres undefined)
[3]
  Activity: inactive

## NC(=O)c1c(F)ccc(OCc2cccc(Cl)c2)c1F
IMR-90
  Activity: Non-Toxic

## CC1=CC(=O)c2c(O)cccc2C1=O
[2]
  Activity: inactive

## CCN(CC)CCNc1nc(/C=C/c2ccc(Cl)cc2)nc2cc3ccccc3cc12
[2]
  Activity: inactive

## NC(=O)c1c(F)ccc(OCCNc2ccc([N+](=O)[O-])c3nonc23)c1F
[3]
  Activity: Active

## Oc1ccc(/C=C/c2cc(O)cc(O)c2)cc1
[2]
  Activity: inactive

## NC(=O)c1c(F)ccc(OCc2cccc(C(F)(F)F)c2)c1F
IMR-90
  Activity: Non-Toxic

## NC(=O)c1ccc(NCc2cccc(Cl)c2)cc1
[2]
  Activity: inactive

## CN(Cc1cccc(Cl)c1)c1ccc(C(N)=O)cc1
[2]
  Activity: inactive

## NC(c1cccc(OCc2cccc(Cl)c2)c1)C(F)(F)F (centres undefined)
Bacillus subtilis [7]
  MIC: 250 µM (≈ 78.9 µg/mL)

## CCCC(COc1ccc(F)c(C(N)=O)c1F)Nc1cccc(C(F)(F)F)c1 (racemic)
[11]
  MIC: 50 µM (≈ 20.1 µg/mL)
[12]
  MIC: 50 µM (≈ 20.1 µg/mL)

## CCC[C@H](CNc1ccc([N+](=O)[O-])c2nonc12)Oc1ccc(F)c(C(N)=O)c1F
Bacillus subtilis [1]
  inhibition: inactive

## NC(=O)c1cccc(NCc2cccc(Cl)c2)c1
[2]
  Activity: inactive
